Experimental data gathered from unrelated publications.
Protocols differ between the studies behind these lines.
Matrix: Caco-2

SMILES | concentration | time | pH | efflux ratio
N#Cc1ccc(C[C@H](Nc2ncc(-c3ccc(F)cc3)o2)C(=O)N2CCc3ccccc32)cc1 | 100 µM | 2 h | – | 19
O=c1cc(-c2ccc(O)cc2)oc2c([C@@H]3O[C@H](CO)[C@@H](O)[C@H](O)[C@H]3O)c(O)cc(O)c12 | 50 µg/mL | – | – | 1.11
CC[C@]1(O)C[C@@H]2CN(CCc3c([nH]c4ccccc34)[C@@](C(=O)OC)(c3cc4c(cc3OC)N(C)[C@H]3[C@@](O)(C(=O)OC)[C@H](OC(C)=O)[C@]5(CC)C=CCN6CC[C@]43[C@@H]65)C2)C1 | 10 µM | 2 h | – | 13.5
O=C(NCc1nc(-c2ccc(C(F)(F)F)cc2)cs1)[C@H]1CCCN(C(=O)COCCN2CCCC2)C1 | – | – | – | 46
Cc1ccc(N(c2ccc(NC(=O)CN(C)c3ccccc3N3CCCC3=O)cc2)C(C)C)cc1 | – | – | – | 2.3
O=C(NCc1nc(-c2ccc(C(F)(F)F)cc2)cs1)[C@H]1CCCN(C(=O)COCCN2CCCCC2)C1 | – | – | – | 27
CO/N=C(\C(=O)N[C@@H]1C(=O)N2C(C(=O)O)=C(CSC(=O)c3ccco3)CS[C@H]12)c1csc(N)n1 | 200 µg/mL | 2 h | pH 7.4 | 1.96
N#Cc1ccc(C[C@H](Nc2nnc(-c3ccc(F)cc3)o2)C(=O)N2CCc3ccccc32)cc1 | 100 µM | 2 h | – | 3.8
Cc1ncc(Cl)cc1NCc1ccc(C(=O)N[C@@H](CC2CCCC2)C(=O)NC2CC2)s1 | 5 µM | 2 h | pH 7.4 | 41
CCOCC(=O)N1CCC[C@H](C(=O)NCc2nc(-c3ccc(C#N)nc3)cs2)C1 | – | – | – | 4.3
CCCCCCOC(=O)NC(=N)c1ccc(NCc2nc3cc(C(=O)N(CCC(=O)OCC)c4ccccn4)ccc3n2C)cc1 | 5 µM | 2 h | – | 510
O=C1CCC(N2Cc3cc(C4CCN(Cc5ccccc5)CC4)ccc3C2=O)C(=O)N1 (centres unmarked) | 10 µM | 2 h | – | 1.9
O=c1c(O[C@@H]2O[C@H](CO)[C@H](O)[C@H](O)[C@H]2O)c(-c2ccc(O)c(O)c2)oc2cc(O)cc(O)c12 | 50 µg/mL | – | – | 1.26
O=C(NCc1nc(-c2ccc(C(F)(F)F)cc2)cs1)[C@H]1CCCN(C(=O)CO[C@H]2CCCNC2)C1 | – | – | – | 160
